Experimental data reported in PMC9933231 (ACS Omega, 2023).
≈ marks a conversion by molar mass, not a printed value.

Key:
Cytotoxicity assay [1] = assay type: cell-based; details: human, HaCaT keratinocytes
In short: (§1)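 Cells were kept in RPMI 1640 with 10% FBS, penicillin and streptomycin at 37 °C in humidified 5% CO2, and subcultured every 3–4 days. They were seeded at 1 × 10^4 cells/well and left 24 h. Medium was then replaced with test samples, with doxorubicin as reference, for 24 h at 37 °C. CellTiter-Blue was added for 2 h at 37 °C, and fluorescence was read at ex 560/em 590 nm.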

Cytotoxicity assay [2] = assay type: cell-based; details: human, HepG2 cells
In short: as §1

Work on COc1cccc2c1C(=O)c1c(O)c3c(c(O)c1C2=O)C[C@@](O)(C(=O)CO)C[C@@H]3O[C@H]1C[C@H](N)[C@H](O)[C@H](C)O1 [doxorubicin] yielded an IC50 at 24 h (Cytotoxicity assay [1]) of 19.8 ± 0.8 µg/mL (≈ 36.4 µM) and an IC50 at 24 h (Cytotoxicity assay [2]) of 11.4 ± 0.5 µg/mL (≈ 21 µM).
